Among the data in ChEMBL document CHEMBL3259564, “Synthesis and evaluation of immunostimulant plasmalogen lysophosphatidylethanolamine and analogues for natural killer T cells” (Bioorg Med Chem, 2014) are Activity values, retold here.

Structures are written as SMILES. The source made the active and inactive calls. No cut-off for these calls is given here.

The subject of one assay is 2H4. Kind of assay: Immunostimulatory activity in mouse NKT hybridoma 2H4 cells assessed as IL-2 production at 100 ng/ml after 24 hrs by plate-bound mCD1d presenting assay. The assay is classed as functional, cell-based. In a few lines: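 Plates were coated with mouse CD1d protein overnight at 4 °C, PBS-washed and blocked with PBS/10% FCS for 1 h. Compound at 100 ng/mL was loaded for 24 h at 37 °C, then washed off. 2H4 NKT hybridoma cells were added, and IL-2 was measured by ELISA after 24 h. Data are mean ± SD of three independent experiments, with Student's t test against vehicle.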

For assay [1], the species on record is Mus musculus. Kind of assay: Immunostimulatory activity in C57BL/6 mouse splenocytes assessed as IFN-gamma production at 100 ng/ml after 72 hrs by ELISA. Format: functional, cell-based. In short, it runs like this:
(§1)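 C57BL/6 mouse splenocytes were cultured for 72 h with compound at 100 ng/mL or DMSO vehicle in RPMI1640 with 10% FCS, humidified 5% CO2. IFN-γ and IL-4 in the supernatants were measured by ELISA. Assays were run in triplicate and reported as mean ± SD.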

Assay [2] concerns Mus musculus. Kind of assay: In vivo immunostimulatory activity in C57BL/6 mouse assessed as increase in serum IL-4 level at 1 ug, ip after 2 to 24 hrs by ELISA. Format: functional, organism-based. In short, it runs like this: (§2)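 C57BL/6 mice were given compound by intraperitoneal injection. Serum IFN-γ and IL-4 were measured at 2 h and at a later time point. Data are mean ± SD.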

Assay [3] concerns Mus musculus. Kind of assay: In vivo immunostimulatory activity in C57BL/6 mouse assessed as increase in serum IFN-gamma level at 1 ug, ip after 2 hrs by ELISA. The assay is classed as functional, organism-based. In short, it runs like this: as §2
For assay [4], the species on record is Mus musculus. Kind of assay: Immunostimulatory activity in C57BL/6 mouse splenocytes assessed as IL-4/IFN-gamma ratio at 100 ng/ml after 72 hrs by ELISA. The assay is classed as functional, cell-based. In short, it runs like this:
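Whole C57BL/6 splenocytes were given compound at 100 ng/mL or DMSO for 72 h in RPMI1640 with 10% FCS. Supernatant IL-4 and IFN-γ were measured by ELISA. The IL-4/IFN-γ ratio was normalized to the DMSO control. Triplicate, mean ± SD.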

Assay [5] relates to Mus musculus. Kind of assay: In vivo immunostimulatory activity in C57BL/6 mouse assessed as increase in serum IFN-gamma level at 1 ug, ip after 24 hrs by ELISA. Format: functional, organism-based. In a few lines: as §2
The species named for assay [6] is Mus musculus. Kind of assay: Immunostimulatory activity in C57BL/6 mouse splenocytes assessed as IL-4 production at 100 ng/ml after 72 hrs by ELISA. The assay is classed as functional, cell-based. In short, it runs like this:
as §1

On to `CCCCC/C=C\C/C=C\CCCCCCCCC#COC[C@@H](O)COP(=O)(O)OCCN`, for which the result with 2H4, in the assay filed under Mus musculus [1], in the assay on Mus musculus [2], in the assay with Mus musculus [3] and in the assay filed under Mus musculus [4] was Active. The result in the assay on Mus musculus [5] was inactive.
As for `CCCCCCCC/C=C\CCCCCCCCCCCCOC[C@@H](O)COP(=O)(O)OCCN`, the outcome with 2H4, in the assay listed under Mus musculus [6], in the assay listed under Mus musculus [1], in the assay on Mus musculus [2], in the assay on Mus musculus [3] and in the assay filed under Mus musculus [4] was Active. Besides, the result with Mus musculus [5] was inactive.
With `CCCCC/C=C\C/C=C\CCCCCCCC/C=C\OC[C@@H](O)COP(=O)(O)OCCN`, the result in the assay on 2H4, in the assay filed under Mus musculus [1], in the assay with Mus musculus [2], with Mus musculus [3] and in the assay filed under Mus musculus [4] was Active. Also, in the assay with Mus musculus [5], the outcome was inactive.
In the case of `CCCCCCCCCCCCCC/C=C\OC[C@@H](O)COP(=O)(O)OCCN`, the outcome in the assay listed under Mus musculus [6], in the assay filed under Mus musculus [1], in the assay on Mus musculus [2], with Mus musculus [3] and in the assay listed under Mus musculus [4] was Active.
Consider `CCCCCCCC/C=C\CCCCCCCC(=O)OC[C@@H](O)COP(=O)(O)OCCN`, for which the outcome with 2H4, in the assay filed under Mus musculus [6], in the assay filed under Mus musculus [1], with Mus musculus [2], with Mus musculus [3] and in the assay listed under Mus musculus [4] was Active. Further, in the assay on Mus musculus [5], the outcome was inactive.
As to `CCCCCCCC/C=C\CCCCCCCCC#COC[C@@H](O)COP(=O)(O)OCCN`, the result with 2H4, in the assay filed under Mus musculus [6], in the assay listed under Mus musculus [1], in the assay with Mus musculus [2], in the assay on Mus musculus [3] and in the assay filed under Mus musculus [4] was Active. Besides, the result in the assay with Mus musculus [5] was inactive.
